Measured values as given in paper PMC6719797 (Bioorganic & medicinal chemistry letters, 2019).

Tests used:
K562 cells = assay: 5-EU uridine salvage assay; assay type: cell-based; conditions: for %Inhibition at highest tested concentration (EU assay): K562 cells, 50 µM compound, 5-EU salvage
Outline: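 K562 cells, untreated or pre-treated with the DHODH inhibitor GSK983, were given 5-ethynyl-uridine (5-EU) with test compound at a fixed concentration (50 µM). Salvaged 5-EU incorporated into cellular RNA was detected with a fluorescent click probe. Dipyridamole (20 µM) served as the uridine-salvage inhibitor control.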

human UCK2 [1] = molecular target: T1, human UCK2 (Homo sapiens, UniProt Q9BZX2); assay: ADP-Glo kinase assay for UCK2 activity; assay type: biochemical; conditions: for IC50 obtained from validation experiments: retested in the ADP-Glo assay, unit given
T1 sequence (Q9BZX2 1-261): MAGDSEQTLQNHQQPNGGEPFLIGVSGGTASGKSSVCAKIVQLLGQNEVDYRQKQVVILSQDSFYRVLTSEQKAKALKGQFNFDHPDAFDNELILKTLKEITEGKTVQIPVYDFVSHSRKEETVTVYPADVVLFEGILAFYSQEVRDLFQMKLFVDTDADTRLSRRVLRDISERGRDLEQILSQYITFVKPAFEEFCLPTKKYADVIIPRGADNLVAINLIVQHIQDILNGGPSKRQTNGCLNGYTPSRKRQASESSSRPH

A549 cells = assay: 5-EU uptake assay in A549 cells; assay type: cell-based
human UCK2 [2] = molecular target: T1, human UCK2; assay type: biochemical; conditions: kinetic analysis
Outline: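 C-terminally His6-tagged human UCK2 was purified by Ni-NTA and then ion-exchange chromatography. UCK2-generated ADP was coupled through pyruvate kinase and lactate dehydrogenase, and NADH consumption was followed continuously at 340 nm. To determine the mode of inhibition, uridine or ATP was titrated at several fixed inhibitor concentrations, and Ki values were derived for each substrate.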

DNA polymerase eta = conditions: read-out: IC50 DNA polymerase eta; ref PubChem; cited from earlier work
DNA polymerase kappa = conditions: read-out: IC50 DNA polymerase kappa; ref PubChem; cited from earlier work
CMPK1 = molecular target: T2, CMPK1 (Homo sapiens, UniProt P30085); assay: ADP-Glo screen for CMPK1; assay type: biochemical; conditions: analogous ADP-Glo screen
T2 sequence (P30085 1-196): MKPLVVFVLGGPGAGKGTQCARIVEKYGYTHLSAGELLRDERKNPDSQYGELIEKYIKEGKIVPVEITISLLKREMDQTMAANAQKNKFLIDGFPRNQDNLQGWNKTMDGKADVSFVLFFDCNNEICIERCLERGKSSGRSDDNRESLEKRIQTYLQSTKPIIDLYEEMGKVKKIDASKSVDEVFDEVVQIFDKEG

DNA polymerase beta = conditions: read-out: IC50 DNA polymerase beta; HTS hit; ref PubChem; cited from earlier work
DNA polymerase iota = conditions: read-out: IC50 DNA polymerase iota; HTS hit; ref PubChem; cited from earlier work
[3] = substrate: O=c1ccn([C@@H]2O[C@H](CO)[C@@H](O)[C@H]2O)c(=O)[nH]1; assay: ADP-Glo kinase assay for UCK2 activity; assay type: biochemical, human; conditions: other: steady state conditions, named substrate varied

Cc1ccc(-c2nc3c(c(SCC(=O)Nc4ccccc4)n2)Cc2cccc(C)c2O3)cc1 [20874830–1]
%Inhibition at highest tested concentration (EU assay) (K562 cells): No inhibition

O=C(CSCn1[nH]nc2c(=O)nc(Cc3ccc(F)cc3)nc1-2)Nc1ccc(F)cc1 [135546734–2]
IC50 obtained from validation experiments (human UCK2 [1]): completely inactive

COc1cccc(NC(=O)CSCn2[nH]nc3c(=O)nc(Cc4ccc(F)cc4)nc2-3)c1 [135546734–3]
IC50 obtained from validation experiments (human UCK2 [1]): completely inactive | %Inhibition at highest tested concentration (EU assay) (K562 cells): No inhibition

Nc1ncnc2c1ncn2[C@@H]1O[C@H](COP(=O)(O)OP(=O)(O)OP(=O)(O)O)[C@@H](O)[C@H]1O [ATP]
Km (human UCK2 [1]; read-out: KM (UCK2 substrate), steady state conditions, named substrate varied): 61 ± 1 µM

OCCN(CCO)c1nc(N2CCCCC2)c2nc(N(CCO)CCO)nc(N3CCCCC3)c2n1 [Dipyridamole, dipyridamole]
Inhibition of 5-EU uptake (A549 cells): inhibits 5-EU uptake in a dose-dependent manner

O=C(N[C@@H]1CCCc2c1[nH]c1ccc(Cl)cc21)c1ccccn1 [GSK983, reference compound]
Effect on uridine salvage (5-EU assay) (K562 cells; K562 cells treated with GSK983 vs untreated): significantly increased uridine salvage

Cc1ccc(-c2nc3c(c(SCC(=O)Nc4cccc(C(=O)O)c4)n2)Cc2cccc(C)c2O3)cc1 [compound 20874830]
Mode of inhibition with respect to uridine and ATP (human UCK2 [2]): primarily non-competitive

O=C(CSc1nc2n(-c3ccc(F)cc3)[nH]cc-2c(=O)n1)Nc1ccc(Br)cc1 [compound 135416439]
Mode of inhibition with respect to uridine and ATP (human UCK2 [2]): non-competitive | IC50 (DNA polymerase eta): 56 µM | IC50 (DNA polymerase kappa): 16 µM

Cc1cc(C)cc(NC(=O)CSCn2[nH]nc3c(=O)nc(Cc4ccc(F)cc4)nc2-3)c1 [compound 135546734]
Mode of inhibition with respect to uridine and ATP (human UCK2 [2]): similarly non-competitive | inhibition at 50 µM (K562 cells; Homo sapiens, K562, read-out: %Inhibition at highest tested concentration (EU assay), K562 cells, 50 µM compound, 5-EU salvage): ~40% | Inhibition of CMPK1 (CMPK1): no inhibition | IC50 (DNA polymerase beta): 40 µM | IC50 (DNA polymerase eta): 79 µM | IC50 (DNA polymerase iota): 79 µM

B1: human UCK2 (Homo sapiens) (protein)
chain: MAGDSEQTLQNHQQPNGGEPFLIGVSGGTASGKSSVCAKIVQLLGQNEVDYRQKQVVILSQDSFYRVLTSEQKAKALKGQFNFDHPDAFDNELILKTLKEITEGKTVQIPVYDFVSHSRKEETVTVYPADVVLFEGILAFYSQEVRDLFQMKLFVDTDADTRLSRRVLRDISERGRDLEQILSQYITFVKPAFEEFCLPTKKYADVIIPRGADNLVAINLIVQHIQDILNGGPSKRQTNGCLNGYTPSRKRQASESSSRPH
Km [3]: 62 ± 5 µM
